Here are results for nine compounds from ChEMBL document CHEMBL2384912, “Design, synthesis, and inhibitory activity of potent, photoswitchable mast cell activation inhibitors” (J Med Chem, 2013).

The term IC50 denotes the concentration that gives 50% inhibition.

Assay [1] deals with LAD2. Briefly: Inhibition of human LAD2 mast cell activation assessed as compound 48/80-induced degranulation incubated for 30 mins prior to compound 48/80 challenge by beta-hexosaminidase release assay. It is filed as functional, cell-based. Summed up: (§1)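 Supernatant was incubated with 2 mg/mL p-nitrophenyl-N-acetyl-D-glucosaminide in citrate buffer pH 4.5 for 1 h at 37 °C and stopped with 0.4 M glycine. A405 was read; % release = supernatant/(supernatant + lysate) × 100.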

Assay [2] can be described thus: Ratio of DSCG IC50 to compound IC50 for human LAD2 mast cell. It is filed as functional.
Assay [3] concerns LAD2. Briefly: Inhibition of human LAD2 mast cell activation assessed as compound 48/80-induced degranulation at 10 uM incubated for 30 mins prior to compound 48/80 challenge by beta-hexosaminidase release assay. It is filed as functional, cell-based. The method in brief:
as §1

For assay [4], the system named is LAD2. Put plainly: Inhibition of human LAD2 mast cell activation assessed as compound 48/80-induced degranulation at 10 to 20 uM incubated for 30 mins prior to compound 48/80 challenge by beta-hexosaminidase release assay in presence of UV light. The format is functional, cell-based.
The subject of assay [5] is LAD2. Put plainly: Inhibition of human LAD2 mast cell activation assessed as compound 48/80-induced degranulation at 10 to 20 uM incubated for 30 mins prior to compound 48/80 challenge by beta-hexosaminidase release assay. It is filed as functional, cell-based. Summed up:
as §1

The test system of assay [6] is LAD2. Briefly: Inhibition of human LAD2 mast cell activation assessed as compound 48/80-induced degranulation at 100 uM incubated for 30 mins prior to compound 48/80 challenge by histamine release assay. It is filed as functional, cell-based. Summed up:
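Supernatant histamine was derivatized: NaOH, then 0.25% o-phthalaldehyde in MeOH for 4 min at room temperature, then HCl. Fluorescence was read at ex 360/em 450 nm; n = 3.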

Assay [7] relates to LAD2. Put plainly: Inhibition of human LAD2 mast cell activation assessed as compound 48/80-induced degranulation at 200 to 400 uM incubated for 30 mins prior to compound 48/80 challenge by beta-hexosaminidase release assay. The format is functional, cell-based. The method in brief: as §1
Assay [8] deals with LAD2. Put plainly: Inhibition of human LAD2 mast cell activation assessed as compound 48/80-induced degranulation at 200 to 400 uM incubated for 30 mins prior to compound 48/80 challenge by beta-hexosaminidase release assay in presence of UV light. The format is functional, cell-based.
For assay [9], the system named is LAD2. Put plainly: Inhibition of human LAD2 mast cell activation assessed as 1.0 uM compound 48/80-induced degranulation incubated for 30 mins prior to compound 48/80 challenge by beta-hexosaminidase release assay. The format is functional, cell-based. The method in brief: as §1
Assay [10] deals with LAD2. Briefly: Inhibition of human LAD2 mast cell activation assessed as compound 48/80-induced degranulation at 1000 uM incubated for 30 mins prior to compound 48/80 challenge by beta-hexosaminidase release assay. It is filed as functional, cell-based. The method in brief: as §1
In assay [11] the test system is LAD2. Put plainly: Inhibition of human LAD2 mast cell activation assessed as 0.1 uM compound 48/80-induced degranulation incubated for 30 mins prior to compound 48/80 challenge by beta-hexosaminidase release assay. It is filed as functional, cell-based. Summed up: as §1

Molecules are shown by their SMILES. Calls of active or inactive are those of the source. No cut-off for these calls is given here.

Consider `O=C([O-])c1cc(=O)c2c(OCc3ccc(/N=N/c4ccc(COc5cccc6oc(C(=O)[O-])cc(=O)c56)cc4)cc3)cccc2o1.[Na+].[Na+]`, for which the half-maximal inhibitory concentration (IC50) with LAD2 [1] was determined as 28 µM. Further, the “Ratio IC50” value in assay [2] turned out to be 100.
As for `O=C(O)c1cc(=O)c2c(OCc3cccc(/N=N/c4cccc(COc5cccc6oc(C(=O)O)cc(=O)c56)c4)c3)cccc2o1`, the inhibition result in the assay with LAD2 [3], in the assay with LAD2 [4], in the assay with LAD2 [5] and in the assay on LAD2 [6] was “Active” each time.
`O=C(O)c1cc(=O)c2c(OCc3cccc(/N=N/c4cccc(COc5cccc6oc(C(=O)O)cc(=O)c56)c4)c3)cccc2o1` (mixture of isomers): the inhibition entry in the assay on LAD2 [4] and in the assay with LAD2 [5] was “Active” in each case.
Turning to `O=C(O)c1cc(=O)c2c(OCc3ccc(/N=N/c4ccc(COc5cccc6oc(C(=O)O)cc(=O)c56)cc4)cc3)cccc2o1`, the inhibition entry with LAD2 [4] and in the assay on LAD2 [5] was “Active” in each case.
For `O=C(O)c1cc(=O)c2c(OCc3ccc(/N=N/c4ccc(COc5cccc6oc(C(=O)O)cc(=O)c56)cc4)cc3)cccc2o1` (mixture of isomers), the inhibition result in the assay with LAD2 [4] and with LAD2 [5] was “Active” in each case.
As to `O=C(O)c1cc(=O)c2cc(/N=N/c3ccc4oc(C(=O)O)cc(=O)c4c3)ccc2o1`, the inhibition result in the assay on LAD2 [7] and with LAD2 [8] was “Active” each time.
For the compound `O=C([O-])c1cc(=O)c2c(OCc3cccc(/N=N/c4cccc(COc5cccc6oc(C(=O)[O-])cc(=O)c56)c4)c3)cccc2o1.[Na+].[Na+]`, the 50% inhibitory concentration (IC50) in the assay with LAD2 [1] amounted to 10 µM. In addition, the “Ratio IC50” value in assay [2] came out at 100.
For `O=C(O)c1cc(=O)c2c(OCC(O)COc3cccc4oc(C(=O)O)cc(=O)c34)cccc2o1` [CROMOLYN SODIUM], in the assay with LAD2 [9], the inhibition entry is “inactive”. Moreover, the inhibition entry in the assay with LAD2 [10] and with LAD2 [11] was “Active” in each case. Further, the half-maximal inhibitory concentration (IC50) in the assay with LAD2 [1] was > 1000 µM. Further, the outcome in the assay on LAD2 [6] was inactive.
`O=C(O)c1cc(=O)c2cc(/N=N/c3ccc4oc(C(=O)O)cc(=O)c4c3)ccc2o1` (mixture of isomers): the inhibition entry with LAD2 [7] and in the assay on LAD2 [8] was “Active” throughout.
